Laboratory results as given in ChEMBL document CHEMBL1157190, “Design, synthesis, and anticonvulsant activity of N-phenylamino derivatives of 3,3-dialkyl-pyrrolidine-2,5-diones and hexahydro-isoindole-1,3-diones” (Bioorg Med Chem, 2008).
Activity calls are given as the source filed them. The calls are words filed in the database; no cut-off is given here.

How the values were obtained:
Rattus norvegicus [1] = assay: Anticonvulsant activity in Sprague-Dawley rat assessed as protection against seizure at 30 mg/kg, po after 4 hrs by maximal electroshock test; assay type: functional
Method in brief: (§1)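 Male Sprague–Dawley rats; compound suspended in 0.5% methylcellulose/water and given orally at a fixed 30 mg/kg, four rats per time point. MES test run at 0.25, 0.5, 1, 2 and 4 h after dosing, with motor impairment checked in parallel. Read-out: number of rats of four protected.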

Mus musculus [2] = assay: Neurotoxicity in ip dosed CF1 albino mouse after 0.5 hr by rotarod test; assay type: toxicity, organism-based; conditions: in vivo
Method in brief: (§2)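 CF-1 mice given 30, 100 or 300 mg/kg ip in 0.5% methylcellulose/water, examined at 0.5 and 4 h. Rotorod test: neurotoxicity is the inability to keep equilibrium on the rod for a given time. Value is the minimum dose giving motor impairment; a dash means none at 300 mg/kg.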

Rattus norvegicus [3] = assay: Anticonvulsant activity in Sprague-Dawley rat assessed as protection against seizure at 30 mg/kg, po after 2 hrs by maximal electroshock test; assay type: functional; method in brief: as §1
Rattus norvegicus [4] = assay: Anticonvulsant activity in Sprague-Dawley rat assessed as protection against seizure at 50 mg/kg, po after 0.5 hr by subcutaneous pentylenetetrazole test; assay type: functional
Method in brief: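 Male Sprague–Dawley rats dosed orally at 50 mg/kg as a 0.5% methylcellulose/water suspension, four animals per time point. Convulsant given subcutaneously at 0.25, 0.5, 1, 2 and 4 h after dosing; rotorod motor impairment assessed in parallel. Read-out: number of rats of four protected.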

Rattus norvegicus [5] = assay: Anticonvulsant activity in Sprague-Dawley rat assessed as protection against seizure at 30 mg/kg, po after 1 hr by maximal electroshock test; assay type: functional; method in brief: as §1
[6] = Lipophilicity, log kw of compound by RP-HPLC; assay type: physicochemical
Method in brief: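 RP-HPLC on a C18 end-capped column at room temperature, with UV detection at 214 nm and uracil as the unretained marker. Capacity factor k = (tr − t0)/t0, from the mean of three measurement sets. log k extrapolated to 100% water (log k = log kw − Sφ) to give log kw.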

Mus musculus [7] = assay: Anticonvulsant activity in ip dosed CF1 albino mouse assessed as inhibition of maximal electroshock-induced electrical stimulus after 0.5 hr; assay type: functional
Method in brief: (§3)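 Male CF-1 mice injected intraperitoneally at 30, 100 and 300 mg/kg, suspended in 0.5% methylcellulose/water. MES or subcutaneous pentylenetetrazole challenge at 0.5 and 4 h; selected compounds also at 1 or 2 h.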

Mus musculus [8] = assay: Anticonvulsant activity in ip dosed CF1 albino mouse assessed as inhibition of maximal electroshock-induced electrical stimulus at 300 mg/kg after 4 hrs; assay type: functional, organism-based; parameters: dose 300 mg/kg; method in brief: as §3
Mus musculus [9] = assay: Anticonvulsant activity in ip dosed CF1 albino mouse assessed as inhibition of subcutaneous pentylenetetrazole-induced electrical stimulus at 300 mg/kg after 4 hrs; assay type: functional, organism-based; parameters: dose 300 mg/kg; method in brief: as §3
Mus musculus [10] = assay: Anticonvulsant activity in ip dosed CF1 albino mouse assessed as inhibition of subcutaneous pentylenetetrazole-induced electrical stimulus after 0.5 hr; assay type: functional; method in brief: as §3
Mus musculus [11] = assay: Neurotoxicity in ip dosed CF1 albino mouse at 300 mg/kg after 4 hrs by rotarod test; assay type: toxicity, organism-based; parameters: dose 300 mg/kg, route intraperitoneal; conditions: in vivo; method in brief: as §2
Mus musculus [12] = assay: Anticonvulsant activity in ip dosed CF1 albino mouse assessed as inhibition of maximal electroshock-induced electrical stimulus at 300 mg/kg after 0.5 hr; assay type: functional, organism-based; parameters: dose 300 mg/kg; method in brief: as §3
Mus musculus [13] = assay: Anticonvulsant activity in ip dosed CF1 albino mouse assessed as inhibition of subcutaneous pentylenetetrazole-induced electrical stimulus at 300 mg/kg after 0.5 hr; assay type: functional, organism-based; parameters: dose 300 mg/kg; method in brief: as §3
Mus musculus [14] = assay: Neurotoxicity in ip dosed CF1 albino mouse at 300 mg/kg after 0.5 hr by rotarod test; assay type: toxicity, organism-based; parameters: dose 300 mg/kg, route intraperitoneal; conditions: in vivo; method in brief: as §2
Mus musculus [15] = assay: Neurotoxicity in ip dosed CF1 albino mouse after 4 hrs by rotarod test; assay type: toxicity, organism-based; conditions: in vivo; method in brief: as §2
Mus musculus [16] = assay: Anticonvulsant activity in ip dosed CF1 albino mouse assessed as inhibition of maximal electroshock-induced electrical stimulus after 4 hrs; assay type: functional; method in brief: as §3
Rattus norvegicus [17] = assay: Anticonvulsant activity in Sprague-Dawley rat assessed as protection against seizure at 30 mg/kg, po after 0.25 hr by maximal electroshock test; assay type: functional; method in brief: as §1

Structure (SMILES) | Activity (Rattus norvegicus [1]) | Activity (Mus musculus [2]) [mg/kg] | Activity (Rattus norvegicus [3]) | Activity (Rattus norvegicus [4]) | Activity (Rattus norvegicus [5]) | log K [6] | Activity (Mus musculus [7]) [mg/kg] | Activity (Mus musculus [8]) | Activity (Mus musculus [9]) | Activity (Mus musculus [10]) [mg/kg] | Activity (Mus musculus [11]) | Activity (Mus musculus [12]) | Activity (Mus musculus [13]) | Activity (Mus musculus [14]) | Activity (Mus musculus [15]) [mg/kg] | Activity (Mus musculus [16]) [mg/kg] | Activity (Rattus norvegicus [17])
CCC1(C)CC(=O)N(Nc2cccc(Cl)c2)C1=O (stereo not drawn) | inactive | 300 | inactive | inactive | inactive | 2.183 | 300 | – | – | – | – | – | – | – | – | – | –
CCC1(CC)CC(=O)N(Nc2ccccc2Cl)C1=O | – | 100 | – | – | – | 2.244 | – | inactive | inactive | 300 | Not Active | inactive | – | – | – | – | –
O=C1C2CCCCC2C(=O)N1Nc1cccc(Cl)c1 (stereo not drawn) | – | 300 | – | – | – | 2.173 | – | inactive | inactive | 300 | Not Active | inactive | – | – | – | – | –
CNN1C(=O)CC(C)(C)C1=O | – | – | – | – | – | – | – | inactive | inactive | – | Not Active | inactive | inactive | Not Active | – | – | –
CCC1(CC)CC(=O)N(Nc2ccc(C)cc2)C1=O | – | 100 | – | – | – | 1.999 | 300 | inactive | inactive | – | Not Active | – | inactive | – | – | – | –
CCCC1(C)CC(=O)N(Nc2ccc(Br)cc2)C1=O (stereo not drawn) | inactive | 300 | – | – | – | 2.403 | 100 | – | – | 300 | – | – | – | – | 300 | 300 | –
CC1(C)CC(=O)N(Nc2ccccc2Cl)C1=O | – | 30 | – | – | – | 1.876 | 100 | inactive | inactive | 300 | Not Active | – | – | – | – | – | –
Cc1ccc(NN2C(=O)CC(C)(C)C2=O)cc1 | – | 100 | – | – | – | 1.642 | 300 | inactive | inactive | 300 | Not Active | – | – | – | – | – | –
CCC1(C)CC(=O)N(Nc2ccccc2Cl)C1=O (stereo not drawn) | – | 300 | – | – | – | 2.029 | 300 | inactive | inactive | – | Not Active | – | inactive | – | – | – | –
CCC1(C)CC(=O)N(Nc2ccccc2C)C1=O (stereo not drawn) | – | 100 | – | – | – | 1.864 | 300 | inactive | inactive | – | – | – | inactive | – | 100 | – | –
CCC1(C)CC(=O)N(Nc2ccc(C)cc2)C1=O (stereo not drawn) | – | 300 | – | – | – | 1.928 | 300 | inactive | inactive | 300 | Not Active | – | – | – | – | – | –
CCC1(C)CC(=O)N(Nc2ccc(Cl)cc2)C1=O (stereo not drawn) | 25% | 100 | – | – | 25% | 2.201 | 100 | inactive | inactive | 300 | – | – | – | – | 300 | – | inactive
O=C1C2CCCCC2C(=O)N1Nc1ccccc1Cl (stereo not drawn) | – | – | – | – | – | 2.162 | – | inactive | inactive | – | Not Active | inactive | inactive | Not Active | – | – | –
